According to ChEMBL document CHEMBL1759857, “Synthesis and evaluation of isatin analogs as caspase-3 inhibitors: introduction of a hydrophilic group increases potency in a whole cell assay” (Bioorg Med Chem Lett, 2011):
pEC50, pIC50: −log10 of the molar value.

How the values were obtained:
Caspase-3 [1] = target: T1, Caspase-3 (Homo sapiens, UniProt P42574); experiment: Inhibition of staurosporine induced activation of caspase 3 activation in human Hela cells assessed as hydrolysis of Z-DEVD-R110 substrate by microplate fluorescence assay; format: cell-based
T1 sequence (P42574 whole entry): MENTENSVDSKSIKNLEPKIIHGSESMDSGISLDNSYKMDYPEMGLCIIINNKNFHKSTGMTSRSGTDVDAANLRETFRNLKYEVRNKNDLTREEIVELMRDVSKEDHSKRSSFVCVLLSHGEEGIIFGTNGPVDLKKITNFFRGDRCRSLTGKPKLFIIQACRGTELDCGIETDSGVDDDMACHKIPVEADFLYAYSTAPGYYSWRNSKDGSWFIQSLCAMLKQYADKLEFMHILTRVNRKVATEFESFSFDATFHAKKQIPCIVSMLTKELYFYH
Method in brief: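 HeLa cells were seeded at 1-2×10^4 per well and left to adhere overnight at 37°C in 5% CO2. […] A homogeneous caspase-3/7 kit with cell-permeable Z-DEVD-R110 was then used, reading fluorescence at ex 485/em 535 nm. EC50 was taken from dose-response curves, as mean ± SD of ≥3 independent experiments.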

Caspase-3 [2] = target: T1, Caspase-3; experiment: Inhibition of human caspase 3 by fluorometric assay
Method in brief: (§1)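 Recombinant caspases were tested in a standard fluorometric enzyme assay. IC50 is reported as mean ± SD of at least three independent assays.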

Caspase-1 = target: T2, Caspase-1 (Homo sapiens, UniProt P29466); experiment: Inhibition of caspase 1 by fluorometric assay; method in brief: as §1
T2 sequence (P29466 whole entry): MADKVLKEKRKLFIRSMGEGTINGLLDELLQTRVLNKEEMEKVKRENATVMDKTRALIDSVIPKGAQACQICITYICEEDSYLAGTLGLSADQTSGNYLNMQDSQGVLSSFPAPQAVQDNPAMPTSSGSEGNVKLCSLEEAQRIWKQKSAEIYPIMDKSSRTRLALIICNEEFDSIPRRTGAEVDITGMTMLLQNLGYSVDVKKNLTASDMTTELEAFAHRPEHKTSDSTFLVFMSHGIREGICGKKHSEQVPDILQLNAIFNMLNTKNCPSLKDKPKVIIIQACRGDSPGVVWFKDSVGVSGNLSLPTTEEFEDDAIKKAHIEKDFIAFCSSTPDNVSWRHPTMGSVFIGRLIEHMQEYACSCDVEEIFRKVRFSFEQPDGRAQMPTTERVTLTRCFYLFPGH

Caspase-6 = target: T3, Caspase-6 (Homo sapiens, UniProt P55212); experiment: Inhibition of caspase 6 by fluorometric assay; method in brief: as §1
T3 sequence (P55212 whole entry): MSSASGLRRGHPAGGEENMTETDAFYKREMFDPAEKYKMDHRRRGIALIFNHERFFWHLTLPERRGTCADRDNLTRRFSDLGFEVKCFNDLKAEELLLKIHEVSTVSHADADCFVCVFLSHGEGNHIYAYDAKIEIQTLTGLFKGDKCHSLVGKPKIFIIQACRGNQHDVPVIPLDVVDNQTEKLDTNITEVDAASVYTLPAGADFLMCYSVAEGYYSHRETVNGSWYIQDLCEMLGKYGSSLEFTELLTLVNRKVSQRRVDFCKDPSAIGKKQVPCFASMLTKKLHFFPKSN

Caspase-7 = target: T4, Caspase-7 (Homo sapiens, UniProt P55210); experiment: Inhibition of caspase 7 by fluorometric assay
T4 sequence (P55210 whole entry): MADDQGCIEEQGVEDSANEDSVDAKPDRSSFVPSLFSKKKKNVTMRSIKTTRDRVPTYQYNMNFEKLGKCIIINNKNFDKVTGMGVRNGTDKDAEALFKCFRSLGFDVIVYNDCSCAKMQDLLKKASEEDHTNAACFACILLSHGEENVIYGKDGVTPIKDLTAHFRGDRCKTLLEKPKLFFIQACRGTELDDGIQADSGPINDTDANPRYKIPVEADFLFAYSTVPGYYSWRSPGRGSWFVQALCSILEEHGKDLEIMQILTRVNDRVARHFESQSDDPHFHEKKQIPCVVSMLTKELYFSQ

Caspase-8 = Caspase-8 (Homo sapiens, UniProt Q14790); experiment: Inhibition of caspase 8 by fluorometric assay; method in brief: as §1
Sequence of Caspase-8 (Q14790 217-374 limits assumed): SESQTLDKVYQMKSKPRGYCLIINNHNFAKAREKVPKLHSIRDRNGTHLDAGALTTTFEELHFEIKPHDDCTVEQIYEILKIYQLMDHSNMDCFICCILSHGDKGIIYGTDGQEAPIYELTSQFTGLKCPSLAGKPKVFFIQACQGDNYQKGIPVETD
Sequence of Caspase-8 (Q14790 385-479 limits assumed): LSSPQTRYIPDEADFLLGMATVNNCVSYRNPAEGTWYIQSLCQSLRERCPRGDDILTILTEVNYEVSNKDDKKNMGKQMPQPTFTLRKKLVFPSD

| Compound | pEC50 (Caspase-3 [1]) | pIC50 (Caspase-3 [2]) | pIC50 (Caspase-1) | pIC50 (Caspase-6) | pIC50 (Caspase-7) | pIC50 (Caspase-8) |
| --- | --- | --- | --- | --- | --- | --- |
| O=C1C(=O)N(Cc2ccc(OCCOCCOCCF)cc2)c2ccc(S(=O)(=O)N3CCC[C@H]3COc3ccccc3)cc21 | 5.89 | 7.86 | < 4.30 | 5.12 | 7.75 | < 4.30 |
| O=C1Nc2ccc(S(=O)(=O)N3CCC[C@H]3COc3ccccc3)cc2C1=O | 4.94 | – | – | – | – | – |
| O=C1C(=O)N(Cc2ccc(OCCF)cc2)c2ccc(S(=O)(=O)N3CC[C@H]3COc3ccccc3)cc21 | 5.70 | 8.07 | < 4.70 | 5.31 | 7.58 | < 4.60 |
| O=C1C(=O)N(Cc2ccccc2)c2ccc(S(=O)(=O)N3CCC[C@H]3COc3cccnc3)cc21 | 6.19 | – | – | – | – | – |
| O=C1C(=O)N(Cc2cn(CCF)nn2)c2ccc(S(=O)(=O)N3CCC[C@H]3COc3ccccc3)cc21 | 6.03 | 7.91 | < 4.70 | 5.00 | 7.91 | < 4.30 |
| O=C1Nc2ccc(S(=O)(=O)N3CC[C@H]3COc3ccccc3)cc2C1=O | 5.02 | – | – | – | – | – |
| N#CC(C#N)=C1C(=O)N(Cc2ccc(OCCF)cc2)c2ccc(S(=O)(=O)N3CCC[C@H]3COc3cccnc3)cc21 | – | 8.12 | 5.46 | 6.11 | 7.58 | < 4.30 |
| O=C1C(=O)N(Cc2ccc(OCCF)cc2)c2ccc(S(=O)(=O)N3CC[C@H]3COc3cccnc3)cc21 | 6.42 | 8.44 | < 5.00 | 5.06 | 7.75 | < 4.30 |
| O=C1C(=O)N(Cc2ccc(OCCF)cc2)c2ccc(S(=O)(=O)N3CCC[C@H]3COc3ccccc3)cc21 | 5.35 | – | – | – | – | – |
| N#CC(C#N)=C1C(=O)N(Cc2ccc(OCCOCCF)cc2)c2ccc(S(=O)(=O)N3CCC[C@H]3COc3ccccc3)cc21 | – | 7.63 | < 5.00 | 5.93 | 7.15 | < 4.30 |
| O=C1C(=O)N(Cc2cn(CCF)nn2)c2ccc(S(=O)(=O)N3CCC[C@H]3COc3ccc(F)cc3F)cc21 | 6.17 | 7.97 | < 4.70 | 5.35 | 7.94 | < 4.30 |
| O=C1C(=O)N(Cc2cn(CCF)nn2)c2ccc(S(=O)(=O)N3CC[C@H]3COc3ccccc3)cc21 | 6.10 | 7.96 | < 4.70 | 5.16 | 7.74 | < 4.30 |
| O=C1C(=O)N(Cc2ccc(OCCOCCF)cc2)c2ccc(S(=O)(=O)N3CC[C@H]3COc3ccccc3)cc21 | 5.67 | 7.55 | < 4.30 | < 5.00 | 7.54 | < 4.30 |
| O=C1C(=O)N(Cc2ccc(OCCOCCF)cc2)c2ccc(S(=O)(=O)N3CCC[C@H]3COc3ccccc3)cc21 | 5.77 | 7.96 | < 4.60 | < 5.00 | 7.92 | < 4.30 |
| COc1ccc(CN2C(=O)C(=O)c3cc(S(=O)(=O)N4CCC[C@H]4COc4cccnc4)ccc32)cc1 | 6.35 | – | – | – | – | – |
| COc1ccc(CN2C(=O)C(=O)c3cc(S(=O)(=O)N4CC[C@H]4COc4cccnc4)ccc32)cc1 | 6.35 | 8.48 | < 4.82 | 5.04 | 7.99 | < 4.30 |
| O=C1C(=O)N(Cc2ccc(OCCF)cc2)c2ccc(S(=O)(=O)N3CCC[C@H]3COc3cccnc3)cc21 | 6.41 | 8.51 | < 4.70 | 5.16 | 7.95 | < 4.30 |
| O=C1C(=O)N(Cc2cn(CCF)nn2)c2ccc(S(=O)(=O)N3CC[C@H]3COc3ccc(F)cc3F)cc21 | 5.97 | 7.87 | < 4.70 | 5.33 | 7.82 | < 4.30 |

| Compound | pEC50 (Caspase-3 [1]) | pIC50 (Caspase-3 [2]) | pIC50 (Caspase-1) | pIC50 (Caspase-6) | pIC50 (Caspase-7) | pIC50 (Caspase-8) |
| --- | --- | --- | --- | --- | --- | --- |
| CN1C(=O)C(=O)c2cc(S(=O)(=O)N3CC[C@H]3COc3ccccc3)ccc21 | 5.49 | – | – | – | – | – |
| CN1C(=O)C(=O)c2cc(S(=O)(=O)N3CCC[C@H]3COc3cccnc3)ccc21 | 5.74 | – | – | – | – | – |
| N#CC(C#N)=C1C(=O)N(Cc2ccc(OCCF)cc2)c2ccc(S(=O)(=O)N3CC[C@H]3COc3cccnc3)cc21 | – | 8.15 | 5.54 | 6.29 | 7.35 | < 4.30 |
| N#CC(C#N)=C1C(=O)N(Cc2ccc(OCCF)cc2)c2ccc(S(=O)(=O)N3CCC[C@H]3COc3ccccc3)cc21 | – | 7.74 | < 5.00 | 6.03 | 7.02 | < 4.30 |
| N#CC(C#N)=C1C(=O)N(Cc2ccc(OCCOCCF)cc2)c2ccc(S(=O)(=O)N3CC[C@H]3COc3ccccc3)cc21 | – | 7.61 | 5.24 | 5.99 | 7.17 | < 4.30 |
| O=C1C(=O)N(Cc2ccccc2)c2ccc(S(=O)(=O)N3CC[C@H]3COc3ccccc3)cc21 | 5.55 | – | – | – | – | – |
| O=C1Nc2ccc(S(=O)(=O)N3CCC[C@H]3COc3cccnc3)cc2C1=O | 5.74 | – | – | – | – | – |
| COc1ccc(CN2C(=O)C(=O)c3cc(S(=O)(=O)N4CC[C@H]4COc4ccccc4)ccc32)cc1 | 5.51 | – | – | – | – | – |
| COc1ccc(CN2C(=O)C(=C(C#N)C#N)c3cc(S(=O)(=O)N4CC[C@H]4COc4cccnc4)ccc32)cc1 | – | 8.22 | < 4.44 | 6.35 | 7.30 | < 4.30 |
| O=C1C(=O)N(Cc2ccc(OCCF)cc2)c2ccc(S(=O)(=O)N3CC[C@H]3COc3ccc(F)cc3F)cc21 | 5.86 | 7.92 | < 4.30 | 5.46 | 7.81 | < 4.30 |
| O=C1C(=O)N(Cc2cn(CCF)nn2)c2ccc(S(=O)(=O)N3CCC[C@H]3COc3cccnc3)cc21 | 6.46 | 8.35 | < 4.70 | 4.87 | – | < 4.30 |
| O=C1C(=O)N(Cc2cn(CCF)nn2)c2ccc(S(=O)(=O)N3CC[C@H]3COc3cccnc3)cc21 | 6.38 | 8.25 | < 4.70 | 5.11 | 8.21 | < 4.30 |
| O=C1C(=O)N(Cc2ccc(OCCF)cc2)c2ccc(S(=O)(=O)N3CCC[C@H]3COc3ccc(F)cc3F)cc21 | 5.60 | 7.82 | < 4.30 | 5.04 | 7.91 | < 4.30 |
| N#CC(C#N)=C1C(=O)N(Cc2ccc(OCCF)cc2)c2ccc(S(=O)(=O)N3CC[C@H]3COc3ccccc3)cc21 | – | 7.65 | 5.32 | 6.13 | 6.53 | < 4.60 |
| O=C1C(=O)N(Cc2ccc(OCCOCCOCCF)cc2)c2ccc(S(=O)(=O)N3CC[C@H]3COc3ccccc3)cc21 | – | 7.57 | < 4.60 | 5.52 | 7.72 | < 4.30 |
| CN1C(=O)C(=O)c2cc(S(=O)(=O)N3CCC[C@H]3COc3ccccc3)ccc21 | 5.12 | – | – | – | – | – |
| O=C1C(=O)N(Cc2ccccc2)c2ccc(S(=O)(=O)N3CCC[C@H]3COc3ccccc3)cc21 | 5.44 | – | – | – | – | – |
